PAFAH1B2 FP inh – inhibitors of human PAFAH1B2; P68402; recombinant PAFAH1B2, FP-rhodamine activity probe, fluorescence polarization; inhibition, % at 3.39 µM; 340,000 tested, 1.2% active;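 active = inhibition above the mean of all tested compounds plus 3 SD, cut at about 24% in these data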
Target sequence (P68402 whole entry, looked up): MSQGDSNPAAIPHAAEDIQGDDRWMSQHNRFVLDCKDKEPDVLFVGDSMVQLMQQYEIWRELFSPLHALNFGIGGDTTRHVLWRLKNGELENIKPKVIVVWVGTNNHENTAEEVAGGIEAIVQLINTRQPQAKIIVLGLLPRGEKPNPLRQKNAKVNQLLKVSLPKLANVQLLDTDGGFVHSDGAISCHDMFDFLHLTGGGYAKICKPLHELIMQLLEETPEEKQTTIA
PAFAH1B3 inh – inhibitors of human PAFAH1B3; recombinant PAFAH1B3, FP-rhodamine probe, fluorescence polarization; Q15102; inhibition, % at 3.39 µM; 340,000 tested, 0.28% active;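 active = inhibition above the screen-wide average of all tested compounds plus 3 SD, cut at about 25% in these data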
PAFAH2 FP inh – inhibitors of human PAFAH2; Q99487; recombinant PAFAH2, FP-rhodamine activity probe, fluorescence polarization; 340,000 tested, 0.99% active; inhibition, % at 3.39 µM; AID 492956;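 active = inhibition above the mean over all tested compounds plus 3 SD, cut at about 30% in these data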;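 also: inhibitors block probe labeling of enzyme so polarization drops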
ASAP1 GAP inh – inhibitors of human ASAP1 ArfGAP activity; Q9ULH1; ASAP1-stimulated ARF1 GTP hydrolysis, GDP FP detection; inhibition, % at 16.5 µM; 360,000 tested, 0.19% active; AID 624377; in the data active = inhibition above about 25%
Target sequence (Q9ULH1 325-724 limits assumed): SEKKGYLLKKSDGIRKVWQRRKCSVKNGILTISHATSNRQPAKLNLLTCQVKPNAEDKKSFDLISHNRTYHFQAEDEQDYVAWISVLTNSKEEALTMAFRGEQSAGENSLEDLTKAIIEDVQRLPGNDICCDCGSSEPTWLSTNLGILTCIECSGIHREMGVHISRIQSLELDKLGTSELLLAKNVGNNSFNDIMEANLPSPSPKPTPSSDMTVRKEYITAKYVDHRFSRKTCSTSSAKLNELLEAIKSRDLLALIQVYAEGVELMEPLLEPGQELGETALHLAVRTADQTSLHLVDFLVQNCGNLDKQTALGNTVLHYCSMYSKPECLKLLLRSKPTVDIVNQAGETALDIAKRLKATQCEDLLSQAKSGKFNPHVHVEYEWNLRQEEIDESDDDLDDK
ARFGAP1 inh – inhibits rat ARF GTPase activating protein 1. Q62848. Arfgap1-stimulated ARF1 GTP hydrolysis, GDP FP detection. inhibition, % at 16.5 µM. 360,000 tested, 0.26% active;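 active = inhibition above a per-plate limit, mean inhibition of low control wells plus 3 SD, cut at about 25% in these data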
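Material: rat Arfgap1 catalytic domain, aa 1-136; also added: human ARF1(Δ1-17)-GTP substrate; compound dosing: one concentration, 16.5 µM, DMSO 1.26%; incubation: GTP hydrolysis reaction 2 h at 25 °C; measured by: Tracer-displacement fluorescence polarization with EDTA stop, 620/688 nm; evaluation: % inhibition from polarization; repeats: one replicate per compound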
pPAFAH inh – inhibitors of human plasma PAF acetylhydrolase (pPAFAH) | 330,000 tested, 1.5% active | inhibition, % at 3.39 µM | Q13093 | recombinant pPAFAH, FP-rhodamine probe fluorescence polarization | AID 463082;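 active = inhibition above the mean inhibition across the screen plus 3 SD, cut at about 25% in these data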;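 also: inhibitors block binding of the rhodamine activity-based probe so polarization drops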
pPAFAH confirm – confirmation of human plasma PAF acetylhydrolase (pPAFAH) inhibitors; shares compounds with pPAFAH inh; recombinant pPAFAH, FP-Rh probe fluorescence polarization; inhibition, % at 3.39 µM; 2,300 tested, 72% active; AID 463230;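 active = mean inhibition of the triplicate above the hit cutoff set for the earlier primary screen, cut at about 25% in these data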
Large screens that a line does not name were inactive (follow-up assays come after a bar, where shown). Compounds with a hit are over-represented: about 2.8% of the library has one in this group of screens.

Cc1ccc(S(=O)(=O)/N=C2\C=C(Nc3ccc(O)cc3)C(=O)c3ccccc32)cc1	PAFAH1B2 FP inh 27, PAFAH1B3 inh 61, PAFAH2 FP inh 35, pPAFAH inh 38 (no result: ASAP1 GAP inh, ARFGAP1 inh) | pPAFAH confirm 33
Cn1c(=O)c2cc(NC(=O)OCCF)ccc2n1Cc1cccc(C(F)(F)F)c1	none (no result: PAFAH1B2 FP inh, PAFAH1B3 inh, PAFAH2 FP inh, pPAFAH inh)
COc1ccc(C)cc1NC(=O)C1CC1c1ccccc1 (centres undefined)	none
Cc1ccc(S(=O)(=O)NCCC(=O)NCCCSc2ccccc2)cc1	none
CCOC(=O)c1c(-c2ccccc2)csc1NC(=O)/C(C#N)=C/c1ccc(O)c(OC)c1	pPAFAH inh 40 | pPAFAH confirm inactive
CNc1ccc(Br)cc(C(=O)/C=C/c2cc(OC)ccc2OC)c1=O	pPAFAH inh 38 | pPAFAH confirm inactive
Cc1nnsc1C(=O)N/N=C/c1ccc2ccccc2c1O	pPAFAH inh 36 | pPAFAH confirm 48
COC(=O)c1ccccc1NC1=C/C(=N\S(=O)(=O)c2ccc(C(=O)O)cc2)c2ccccc2C1=O	PAFAH1B2 FP inh 53, PAFAH1B3 inh 71, PAFAH2 FP inh 72, pPAFAH inh 37 (no result: ASAP1 GAP inh, ARFGAP1 inh) | pPAFAH confirm 39
COc1ccc(Br)cc1CN(C)CC(=O)NCc1ccc(F)cc1	none
Nc1ncnc2c1c(-c1ccc(Oc3ccccc3)cc1)cn2C1CCCC1	pPAFAH inh 39 | pPAFAH confirm 38
C=CCNc1nc(C(=O)OCC(=O)NCc2ccccc2OC)cs1	none
O=C(O)COc1ccccc1/C=N/Nc1ccc(S(=O)(=O)Nc2ccc(Cl)cc2)cc1[N+](=O)[O-]	PAFAH1B2 FP inh 47, pPAFAH inh 65 | pPAFAH confirm 68
O=C1CC(c2ccco2)CC(O)=C1C=Nc1cc(Cl)ccc1Cl (centres undefined)	none
CCc1nc2c(OCc3ccccc3C)cccn2c1N(C)C(=O)c1ccco1	none (no result: PAFAH1B2 FP inh, PAFAH1B3 inh, PAFAH2 FP inh, pPAFAH inh)
O=C(NNc1c2ccccc2nc2ccccc12)c1ccc(O)cc1O	none
Cc1cc(SCC(=O)c2ccc(O)c(O)c2)nc2ccccc12	PAFAH2 FP inh 31, pPAFAH inh 42 | pPAFAH confirm 94
COc1ccccc1-c1sc2ccccc2c1-c1cnc(N2CCOCC2)nc1	none (no result: PAFAH1B2 FP inh, PAFAH1B3 inh, PAFAH2 FP inh, pPAFAH inh)
C=C1c2cccc(O)c2C(O)=C2C(=O)[C@]3(O)C(O)=C(C(N)=O)C(=O)[C@@H](N(C)C)[C@@H]3[C@@H](O)[C@H]12	pPAFAH inh 95 | pPAFAH confirm inactive
COc1cc(/C=N/NC(=O)C(Cc2c[nH]c3ccccc23)NC(=O)OCC(C)C)cc([N+](=O)[O-])c1O (centres undefined)	pPAFAH inh 37 | pPAFAH confirm 31
CCOC(=O)C1Nc2ccc(C(=O)O)cc2C2C=CCC12 (centres undefined)	PAFAH1B3 inh 49, pPAFAH inh 40 | pPAFAH confirm inactive
Cc1ccc(SC(CC(=O)c2ccc(F)cc2)C(=O)O)cc1 (centres undefined)	none
Cc1ccc(NC2=C/C(=N/S(=O)(=O)c3cccs3)c3ccccc3C2=O)cc1	PAFAH1B3 inh 45, ASAP1 GAP inh 33, pPAFAH inh 53 | pPAFAH confirm 65
O=C(NCc1ccccc1)c1nnc(CS(=O)(=O)c2ccccc2)o1	pPAFAH inh 63 | pPAFAH confirm inactive
Cc1ccc(NC(=O)c2ccc(Nc3c([N+](=O)[O-])cc([N+](=O)[O-])cc3[N+](=O)[O-])cc2)cc1	PAFAH1B3 inh 27, pPAFAH inh 52 | pPAFAH confirm 51
O=C(N/N=C/c1ccc2cccc(OCc3ccccc3)c2n1)c1ccc(Cl)cc1	none
Cc1ccc(S(=O)(=O)N2C(c3ccc(Cl)c(Cl)c3)CC=C(C(=O)O)C2c2ccc(Cl)cc2)cc1 (centres undefined)	none (no result: PAFAH1B2 FP inh, PAFAH1B3 inh, PAFAH2 FP inh, pPAFAH inh)
COc1cc(/C=N/NC(=O)C(Cc2c[nH]c3ccccc23)NC(=O)OCc2ccccc2)cc([N+](=O)[O-])c1O (centres undefined)	PAFAH1B2 FP inh 43, pPAFAH inh 46 | pPAFAH confirm 52
O=c1c(O)c(-c2ccc(O)c(O)c2)oc2cc(O)cc(O)c12	PAFAH1B2 FP inh 29, PAFAH1B3 inh 53, pPAFAH inh 53 | pPAFAH confirm 82
Cc1ccc(C)c(NS(=O)(=O)c2ccc(OCC(=O)NCc3ccco3)cc2)c1	pPAFAH inh 39 | pPAFAH confirm inactive
N#CC(C#N)=C(N)/C(C#N)=C/c1cc(O)c(O)c(O)c1	PAFAH1B2 FP inh 33, PAFAH1B3 inh 39, PAFAH2 FP inh 35, pPAFAH inh 39 | pPAFAH confirm 60
COC(=O)CSc1cc(C(=O)c2nccn2C)c2ccccc2n1	pPAFAH inh 43 | pPAFAH confirm inactive
CCOC(=O)C1CSCCS(=O)(=O)N1Cc1ccc(Br)cc1 (centres undefined)	none (no result: PAFAH1B2 FP inh, PAFAH1B3 inh, PAFAH2 FP inh, pPAFAH inh)
O=C(O)c1ccccc1NS(=O)(=O)c1ccc(NN=Cc2cccc(Cl)c2)c([N+](=O)[O-])c1	pPAFAH inh 66 | pPAFAH confirm 77
CN1CCN(C2=C(NS(=O)(=O)c3ccccc3)C(=O)c3ccccc3C2=O)CC1	none (no result: ASAP1 GAP inh, ARFGAP1 inh)
O=C(Oc1ccc(OC(=O)C2CCC2)cc1)C1CCC1	pPAFAH inh 42 | pPAFAH confirm inactive
CNc1ccc(Br)cc(C(=O)/C=C/c2ccc(OC)cc2)c1=O	pPAFAH inh 43 | pPAFAH confirm inactive
COc1ccc([N+](=O)[O-])cc1NC(=S)NC(C)=O	none
CC(C)(C)c1ccccc1NC(=O)c1c(O)c2cccc3c2n(c1=O)CC3	none (no result: PAFAH1B2 FP inh, PAFAH1B3 inh, PAFAH2 FP inh, ASAP1 GAP inh, ARFGAP1 inh)
COc1ccc(N(C(=O)c2ccco2)C(C(=O)NC2CCCCC2)c2ccccc2)cc1 (centres undefined)	none
CCc1cc(C(=O)NNC(=O)CCN2CCN(c3ccccc3)CC2)sc1C	none
CCCCCN(C(=O)CCC(=O)OCC(=O)NCCc1ccccc1)c1c(N)n(CCCC)c(=O)[nH]c1=O	none (no result: PAFAH1B2 FP inh, PAFAH1B3 inh, PAFAH2 FP inh, pPAFAH inh)
COc1cc(CNC(=O)c2cc(-c3ccc(F)cc3C)n[nH]2)cc(OC)c1	none (no result: PAFAH1B2 FP inh, PAFAH1B3 inh, PAFAH2 FP inh, pPAFAH inh)
CC(CNC(=O)COC(=O)c1cccnc1Cl)c1ccccc1 (centres undefined)	none (no result: pPAFAH inh)
Cc1ccc(S(=O)(=O)N2CCOCC2)cc1C(=O)OCC(=O)c1ccc[nH]1	none
CC(CCl)n1c(=O)c2ccccc2n1S(C)(=O)=O (centres undefined)	none (no result: PAFAH1B2 FP inh, PAFAH1B3 inh, PAFAH2 FP inh, pPAFAH inh)
O=C(NC1CCCCC1)c1ccc2ccccc2c1O	none (no result: PAFAH1B2 FP inh, PAFAH1B3 inh, PAFAH2 FP inh, pPAFAH inh)
Cc1ccc(C(=O)COC(=O)c2cccc(O)c2)s1	none (no result: pPAFAH inh)
Oc1ccc(/C=N/Nc2cc(N3CCCC3)nc(N3CCCC3)n2)cc1O	pPAFAH inh 56 | pPAFAH confirm 28
